Test results: ChEMBL document CHEMBL2311331, “Selective and potent adenosine A3 receptor antagonists by methoxyaryl substitution on the N-(2,6-diarylpyrimidin-4-yl)acetamide scaffold” (Eur J Med Chem, 2013)

What was measured:
[1] = biological target: T1, Adenosine receptor A1 (Homo sapiens) (UniProt P30542); assay: Displacement of [3H]DPCPX from human adenosine A1 receptor expressed in CHO cells at 1 uM; type: cell-based
T1 sequence (whole entry): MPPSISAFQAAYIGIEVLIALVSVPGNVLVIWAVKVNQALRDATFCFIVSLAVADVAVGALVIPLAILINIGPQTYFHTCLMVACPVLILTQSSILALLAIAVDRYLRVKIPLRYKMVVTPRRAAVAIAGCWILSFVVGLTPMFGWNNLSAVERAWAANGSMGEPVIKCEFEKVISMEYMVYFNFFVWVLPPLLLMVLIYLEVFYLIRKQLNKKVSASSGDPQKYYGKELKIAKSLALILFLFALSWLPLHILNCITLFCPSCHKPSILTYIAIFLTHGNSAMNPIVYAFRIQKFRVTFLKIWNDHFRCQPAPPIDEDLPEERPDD
Procedure, shortened: (§1)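 Specific radioligand binding measured in the presence of a single test concentration, 1 µM, at each receptor/cell system (A1 CHO with [3H]DPCPX; A2A HeLa with triazolotriazine phenol tracer; A2B HEK-293 with [3H]DPCPX; A3 HeLa with [3H]NECA). Reported as percent displacement of specific binding, n = 2.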

Adenosine receptor A2a [2] = biological target: T2, Adenosine receptor A2a (Homo sapiens, UniProt P29274); assay: Displacement of [3H]4-(2-[7-Amino-2-(2-furyl) [1,2,4]triazolo[2,3-alpha] [1,3,5]triazin-5-ylamino]ethyl)phenol from human adenosine A2A receptor expressed in human HeLa cells at 1 uM; type: cell-based; procedure, shortened: as §1
T2 sequence (P29274 whole entry): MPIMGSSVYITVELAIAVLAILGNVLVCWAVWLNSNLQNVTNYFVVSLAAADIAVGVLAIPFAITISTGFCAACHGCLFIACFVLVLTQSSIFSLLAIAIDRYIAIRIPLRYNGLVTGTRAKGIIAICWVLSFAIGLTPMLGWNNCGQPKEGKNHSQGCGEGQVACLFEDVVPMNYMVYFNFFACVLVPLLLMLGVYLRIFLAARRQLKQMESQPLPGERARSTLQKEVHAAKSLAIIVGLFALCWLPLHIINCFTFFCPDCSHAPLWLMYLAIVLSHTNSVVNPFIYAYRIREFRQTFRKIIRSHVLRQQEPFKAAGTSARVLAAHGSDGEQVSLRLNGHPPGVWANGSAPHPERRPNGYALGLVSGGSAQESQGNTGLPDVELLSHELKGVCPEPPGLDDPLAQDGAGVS

[3] = biological target: T3, Adenosine receptor A2b (Homo sapiens) (UniProt P29275); assay: Displacement of [3H]DPCPX from human adenosine A2B receptor expressed in HEK-293 cells at 1 uM; type: cell-based; conditions: HEK293; procedure, shortened: as §1
T3 sequence (whole entry): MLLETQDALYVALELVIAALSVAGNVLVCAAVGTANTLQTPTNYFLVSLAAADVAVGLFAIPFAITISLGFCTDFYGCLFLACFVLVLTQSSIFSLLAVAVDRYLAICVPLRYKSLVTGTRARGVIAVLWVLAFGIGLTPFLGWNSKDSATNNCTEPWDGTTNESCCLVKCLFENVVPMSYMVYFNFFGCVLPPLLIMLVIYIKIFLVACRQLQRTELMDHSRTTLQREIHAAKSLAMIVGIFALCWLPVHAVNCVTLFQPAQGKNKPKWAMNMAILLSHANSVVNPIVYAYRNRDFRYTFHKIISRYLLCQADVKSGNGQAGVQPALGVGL

Adenosine receptor A2b = biological target: T4, Adenosine receptor A2b (Homo sapiens, UniProt P29275); assay: Displacement of [3H]DPCPX from human adenosine A2B receptor expressed in HEK-293 cells; type: cell-based, HEK293
T4 sequence (P29275 whole entry): T3 sequence (whole entry)

Adenosine receptor A3 = biological target: T5, Adenosine receptor A3 (Homo sapiens, UniProt P0DMS8); assay: Displacement of [3H]NECA from human adenosine A3 receptor expressed in human HeLa cells; type: cell-based
T5 sequence (P0DMS8 whole entry): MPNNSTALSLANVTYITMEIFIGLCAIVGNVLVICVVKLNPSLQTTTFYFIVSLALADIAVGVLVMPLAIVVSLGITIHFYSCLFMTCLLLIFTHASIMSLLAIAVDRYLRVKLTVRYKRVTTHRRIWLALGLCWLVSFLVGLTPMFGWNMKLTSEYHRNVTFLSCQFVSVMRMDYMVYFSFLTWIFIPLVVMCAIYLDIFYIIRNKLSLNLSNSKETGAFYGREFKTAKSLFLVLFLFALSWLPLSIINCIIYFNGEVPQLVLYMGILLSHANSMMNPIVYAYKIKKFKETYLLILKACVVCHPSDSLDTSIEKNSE

Adenosine receptor A1 = biological target: T6, Adenosine receptor A1 (Homo sapiens, UniProt P30542); assay: Displacement of [3H]DPCPX from human adenosine A1 receptor expressed in CHO cells; type: cell-based
T6 sequence (P30542 whole entry): T1 sequence (whole entry)

Adenosine receptor A2a [4] = biological target: T2, Adenosine receptor A2a; assay: Displacement of [3H]4-(2-[7-Amino-2-(2-furyl) [1,2,4]triazolo[2,3-alpha] [1,3,5]triazin-5-ylamino]ethyl)phenol from human adenosine A2A receptor expressed in human HeLa cells; type: cell-based
[5] = biological target: T7, Adenosine receptor A3 (Homo sapiens) (UniProt P0DMS8); assay: Displacement of [3H]NECA from human adenosine A3 receptor expressed in human HeLa cells at 1 uM; type: cell-based; procedure, shortened: as §1
T7 sequence (whole entry): T5 sequence (P0DMS8 whole entry)

Row | Compound | inhibition [1] [%] | inhibition (Adenosine receptor A2a [2]) [%] | inhibition [3] [%] | Ki (Adenosine receptor A2b) [nM] | Ki (Adenosine receptor A3) [nM] | Ki (Adenosine receptor A1) [nM] | Ki (Adenosine receptor A2a [4]) [nM] | inhibition [5] [%]
1 | COc1ccc(-c2cc(NC(C)=O)nc(-c3ccc(OC)cc3)n2)cc1 | 2 | 4 | 2 | – | – | – | – | –
2 | COc1ccccc1-c1cc(NC(C)=O)nc(-c2ccccc2OC)n1 | 4 | 15 | 7 | – | – | – | – | –
3 | CC(=O)Nc1cc(-c2ccccc2)nc(-c2ccccc2)n1 | – | – | 22 | – | – | – | – | –
4 | COc1cccc(-c2cc(NC(C)=O)nc(-c3cccc(OC)c3)n2)c1 | – | – | – | 67.5 | 2.8 | 22.6 | 49.4 | –
5 | COc1cccc(OC)c1-c1cc(NC(C)=O)nc(-c2c(OC)cccc2OC)n1 | 4 | 1 | 3 | – | – | – | – | 4
6 | COc1ccc(-c2cc(NC(C)=O)nc(-c3ccc(OC)c(OC)c3)n2)cc1OC | 10 | 5 | 2 | – | 5.2 | – | – | –
7 | COc1cccc(-c2cc(NC(C)=O)nc(-c3cccc(OC)c3OC)n2)c1OC | 10 | – | – | 494 | 42.4 | – | 375 | –
8 | COc1cc(-c2cc(NC(C)=O)nc(-c3cc(OC)c(OC)c(OC)c3)n2)cc(OC)c1OC | 14 | 1 | 1 | – | 26.1 | – | – | –
9 | CC(=O)Nc1cc(-c2ccc3c(c2)OCO3)nc(-c2ccc3c(c2)OCO3)n1 | – | – | 6 | – | – | 17 | – | –
10 | COc1ccc(/C=C/c2cc(NC(C)=O)nc(/C=C/c3ccc(OC)cc3)n2)cc1 | 16 | 13 | 2 | – | 513 | – | – | –
11 | CCOc1ccc(-c2cc(NC(C)=O)nc(-c3ccc(OCC)cc3)n2)cc1 | 12 | 2 | 1 | – | 40.2 | – | – | –
12 | CC(=O)Nc1cc(-c2ccc(OC(F)(F)F)cc2)nc(-c2ccc(OC(F)(F)F)cc2)n1 | 8 | 1 | 4 | – | 389 | – | – | –
13 | COc1ccc(-c2cc(NC(C)=O)nc(-c3ccc(OC)cc3OC)n2)c(OC)c1 | 3 | 10 | 7 | – | – | – | – | –
14 | COc1cc(OC)cc(-c2cc(NC(C)=O)nc(-c3cc(OC)cc(OC)c3)n2)c1 | 15 | 3 | 1 | – | 55 | – | – | –
15 | COc1ccc(OC)c(-c2cc(NC(C)=O)nc(-c3cc(OC)ccc3OC)n2)c1 | 4 | 17 | 1 | – | 6.3 | – | – | –
